The values below come from ChEMBL document CHEMBL1121974, “Structure-activity relationships of some technetium-99m labeled [(thioethyl)amino] carboxylates” (J Med Chem, 1982).

The test system of series [1] is Mus musculus. Kind of series: Percent injected radioactivity was determined in blood after intravenous administration into the tail vein of male swiss albino mice after 60 min. To be noted: in vivo, 1 h. The series is classed as ADME, organism-based. In outline: (§1)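 Mice weighing 20–25 g received 0.2 mL (2 μCi) and were held in metabolic cages. At 60 min they were killed with ether, with the penis ligated. Organs were γ-counted, tail counts were subtracted from the dose, and values are the mean of five ±SD.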

In series [2] the test system is Mus musculus. Kind of series: Percent injected radioactivity was determined in intestine after intravenous administration into the tail vein of male swiss albino mice, after 60 min. The series is classed as ADME, organism-based. As to conditions: in vivo, 1 h. In outline:
as §1

Series [3] concerns Mus musculus. In words: Percent injected radioactivity was determined in kidney after intravenous administration into the tail vein of male swiss albino mice after 60 min. The format is ADME, organism-based. To be noted: in vivo, 1 h. A digest of the protocol:
as §1

The test system of series [4] is Mus musculus. In words: Percent injected radioactivity was determined in liver and gallbladder after intravenous administration into the tail vein of male swiss albino mice after 60 min. The series is classed as ADME, organism-based. More on the design: concentration or dose not given beside the values. As to conditions: in vivo, 1 h. In outline:
as §1

In series [5] the test system is Mus musculus. In words: Percent injected radioactivity was determined in muscle after intravenous administration into the tail vein of male swiss albino mice after 60 min. The format is ADME, organism-based, Muscle tissue. Details: concentration or dose not given beside the values. To be noted: in vivo, 1 h. In outline: as §1
Series [6] has as its system Mus musculus. Kind of series: Percent injected radioactivity was determined in urine after intravenous administration into the tail vein of male swiss albino mice after 60 min. The series is classed as ADME, organism-based. Details: concentration or dose not given beside the values. To be noted: in vivo, 1 h. In outline:
as §1

Series [7] is described as follows: Acidity constant pK1 was measured. The format is ADME. As to conditions: read-out: pK1. In outline: (§2)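 Acid-base titration of the free ligands over a pH range, followed by the chemical shifts of nonlabile protons. Macroscopic constants were assigned to the COOH, SH and NH⁺ dissociation steps; microscopic constants were not obtained.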
Series [8] can be described thus: Acidity constant pK2 was measured. The series is classed as ADME. To be noted: read-out: pK2. In outline:
as §2

Series [9] in a line: Acidity constant pK3 was measured. The series is classed as ADME. As to conditions: read-out: pK3. A digest of the protocol:
as §2

The nature of series [10]: Acidity constant pK3' was measured. To be noted: read-out: pK3'. The format is ADME. A digest of the protocol: as §2

`Cl.O=C(O)CNCCS`: the Radioactivity with Mus musculus [1] is listed as 4.176%; in the series with Mus musculus [2], 16.702%; with Mus musculus [3], 5.318%; in the series with Mus musculus [4], 5.448%; in the series with Mus musculus [5], 6.988%; in the series on Mus musculus [6], 36.323%. In addition, the pKa in [7] turned out to be 2.6; in [8], 8.5; in series [9], 11.6.
Consider `O=C(O)C(S)C(S)C(=O)O` (stereo not drawn), for which the Radioactivity with Mus musculus [1] was 18.873%; in the series with Mus musculus [2], 5.693%; in the series with Mus musculus [3] it was 21.823%; in the series with Mus musculus [4], 12.617%; with Mus musculus [5], 24.17%; in the series with Mus musculus [6] it was 30.04%.
Turning to `CCCCSCCN(CC(=O)O)CC(=O)O`, the Radioactivity in the series on Mus musculus [1] was found to be 2.8%; with Mus musculus [2], 52.4%; in the series on Mus musculus [3], 2.767%; in the series with Mus musculus [4], 12.7%; with Mus musculus [5], 4.013%; with Mus musculus [6], 15.967%.
On to `O=C(O)CN(CCSc1ccc2ccccc2c1)CC(=O)O`, for which the Radioactivity is 4.41% in the series on Mus musculus [1]; 51.3% in the series with Mus musculus [2]; 1.842% with Mus musculus [3]; 22.748% in the series on Mus musculus [4]; 5.254% with Mus musculus [5]; 9.74% in the series with Mus musculus [6].
Take `O=C(O)CN(CCS)CC(=O)O`: the Radioactivity in the series with Mus musculus [1] is 3.598%; in the series with Mus musculus [2] it was 4.743%; with Mus musculus [3] it was 5.677%; with Mus musculus [4], 1.92%; with Mus musculus [5], 7.553%; in the series with Mus musculus [6], 52.11%. The pKa stood at 1.9 in series [7], 7.7 in series [8] and 10.6 in series [9].
Turning to `O=C(O)CN(CCSSCCN(CC(=O)O)CC(=O)O)CC(=O)O`, the Radioactivity in the series with Mus musculus [1] turned out to be 4.64%; with Mus musculus [2], 8.9%; with Mus musculus [3], 4.24%; in the series on Mus musculus [4] it was 3.085%; with Mus musculus [5], 7.97%; in the series on Mus musculus [6], 50.09%. In addition, the pKa in series [7] amounted to 2.3; in series [9], 9.2.
Turning to `O=C(O)CN(CCSCc1ccccc1)CC(=O)O`, the Radioactivity in the series with Mus musculus [1] amounted to 2.627%; in the series on Mus musculus [2], 58.02%; in the series on Mus musculus [3], 2.083%; in the series with Mus musculus [4], 8.429%; in the series on Mus musculus [5], 3.32%; with Mus musculus [6] it was 11.371%. In addition, the results for the pKa in series [7] and in series [9] were 2.1 and 9.1, respectively.
Regarding `CCSCCN(CC(=O)O)CC(=O)O`, the Radioactivity is on record as 4.55% in the series on Mus musculus [1]; 25.533% in the series on Mus musculus [2]; 3.567% with Mus musculus [3]; 8.568% in the series on Mus musculus [4]; 3.56% in the series with Mus musculus [5]; 34.1% with Mus musculus [6].
Regarding `O=C(O)CN(CCS)CCN(CCS)CC(=O)O`, the Radioactivity with Mus musculus [1] is given as 3.46%; in the series on Mus musculus [2] it was 16.924%; in the series with Mus musculus [3] it was 5.62%; in the series on Mus musculus [4] it was 4.3%; in the series on Mus musculus [5], 3.472%; with Mus musculus [6], 39.5%. For the same compound, the pKa in series [7] is 1.1; in [8] it was 9; in [9], 11.6; in series [10], 4.6.
